The text below walks through data of ChEMBL document CHEMBL4699485, “Discovery and Development of SPR519 as a Potent, Selective, and Orally Bioavailable Inhibitor of PI3Kα and mTOR Kinases for the Treatment of Solid Tumors” (J Med Chem, 2020).

Each structure is given as a SMILES string. Calls of active or inactive are those of the source. The calls are words filed in the database; no cut-off is given here. Bounds are passed on as bounds.

Data set [1] is described as follows: AUC in Swiss mouse at 3 mg/kg, po via gavage by LC-MS/MS analysis. Also on record: dose 3 mg/kg. It counts as ADME, organism-based. Particulars: in vivo. The gist of the method:
(§1)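 Female Swiss mice (n=3/group), fasted overnight, given single oral gavage dose in 0.5% CMC/0.5% Tween 80 (10 mL/kg) at 1, 3 or 10 mg/kg. Serial blood sampling at 0.16–8 h into heparinized tubes. Plasma extracted with acetonitrile containing verapamil internal standard and quantified by LC-MS/MS. Cmax, Tmax, AUC and t1/2 derived from the concentration–time profile.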

A short description of data set [2]: Metabolic stability in human liver microsomes assessed as parent compound remaining at 10 uM remaining after 120 mins in presence of NADPH by HPLC analysis. It counts as ADME, Microsome. The settings on record: read-out: Stabilty. A digest of the protocol: (§2)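 Compound at 10 µM was incubated with 0.5 mg/mL liver microsomes and 1 mM NADPH (final). Samples were taken at 0, 15, 30, 60 and 120 min and stopped with acetonitrile, then centrifuged and the supernatant analysed by HPLC. Percent parent remaining was set relative to the 0 min peak area (100%).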

Another data set has as its target Cytochrome P450 2C19 (Homo sapiens, UniProt P33261). The experiment in a line: Inhibition of CYP2C19 in human liver microsomes using isoform-specific probe substrates preincubated for 5 mins followed by NADPH addition by LC-MS/MS analysis. It counts as ADME. The gist of the method: (§3)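 Human liver microsomes premixed with buffer and a CYP-specific FDA-recommended probe substrate, then spiked with inhibitor, in duplicate. After 5 min preincubation at 37 °C, reaction started with NADPH and run at 37 °C for a set time, then quenched. Metabolite formation quantified by HPLC/LC-MS/MS to derive the concentration giving 50% inhibition.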
A general note: Microsomes from liver hold many membrane-bound enzymes, among them those of drug oxidation.

Data set [3] can be described thus: Cmax in Swiss mouse at 3 mg/kg, po via gavage by LC-MS/MS analysis. It counts as ADME, organism-based. Set-up: route oral, dose 3 mg/kg. The settings on record: in vivo. The gist of the method:
as §1

A short description of data set [4]: Tmax in Swiss mouse at 3 mg/kg, po via gavage by LC-MS/MS analysis. It counts as ADME, organism-based. The settings on record: in vivo. A digest of the protocol: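 Female Swiss mice (n=3/group) were fasted overnight, then gavaged with compound in 0.5% CMC/0.5% Tween 80 at 10 mL/kg. Serial blood samples at 0.16, 0.5, 1, 2, 4, 6 and 8 h were taken into heparinized tubes and spun to plasma. Plasma was extracted with acetonitrile containing verapamil (400 ng/mL) and quantified by LC-MS/MS against plasma calibration curves. Tmax was derived from the concentration–time profile.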

The next data set addresses Cytochrome P450 3A4 (Homo sapiens, UniProt P08684). The experiment in a line: Inhibition of CYP3A4 in human liver microsomes using isoform-specific probe substrates preincubated for 5 mins followed by NADPH addition by LC-MS/MS analysis. It counts as ADME. A digest of the protocol: as §3
The target in data set [5] is Serine/threonine-protein kinase mTOR (Homo sapiens, UniProt P42345). The experiment in a line: Inhibition of recombinant human GST-tagged mTOR catalytic domain (1360 to 2549 residues) expressed in baculovirus expression system using GFP-4E-BP1 as substrate preincubated for 15 mins followed by substrate addition and measured after 60 mins by TR-FRET assay. The gist of the method: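 Recombinant mTOR (FRAP1) was preincubated 15 min with serially diluted compound (10 µM–0.0005 µM, DMSO) in kinase buffer, 10 µL reaction. GFP-4E-BP1 (400 nM final) and ATP (8 µM final) were added and the reaction ran 1 h at RT. Quench buffer with Tb-anti-p4E-BP1 (pThr46) was added for 1 h at RT. TR-FRET 520/486 nm ratio was fitted by four-parameter sigmoidal regression.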
In general terms: In TR-FRET formats the signal depends on donor and acceptor labels being close together.

Data set [6] is described as follows: Metabolic stability in mouse liver microsomes assessed as parent compound remaining at 10 uM remaining after 120 mins in presence of NADPH by HPLC analysis. It counts as ADME, Microsome. The settings on record: read-out: Stabilty. A digest of the protocol:
as §2

In another data set the test system is PC-3. The experiment in a line: Antiproliferative activity against human PC-3 cells after 48 hrs by MTT assay. It counts as functional, cell-based. Particulars: PC-3, 48 h. A digest of the protocol: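 PC3 cells grown in RPMI 1640 with 10% FBS and 1% penicillin/streptomycin at 37 °C, 5% CO2, seeded at 10000 cells/well. Treated 48 h across 20 µM–0.001 µM. MTT (5 mg/mL in PBS) added for 4 h, then DMSO solubilization and absorbance at 550 nm. Four-parameter nonlinear fit of % inhibition.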
A general note: Tetrazolium dyes change colour on reduction, which living cells bring about.

Data set [7] concerns the target T1, Voltage-gated inwardly rectifying potassium channel KCNH2 (Homo sapiens, UniProt Q12809). The experiment in a line: Inhibition of human ERG by patch-clamp assay.
Another data set concerns A2780. The experiment in a line: Antiproliferative activity against human A2780 cells after 48 hrs by MTT assay. Particulars: A2780, 48 h. It counts as functional, cell-based. The gist of the method: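 A2780 cells grown in DMEM with 10% FBS, L-glutamine and antibiotics, seeded at 10000 cells/well and allowed to adhere overnight. Treated 48 h across 20 µM–0.001 µM. MTT (5 mg/mL in PBS) added for 4 h, formazan dissolved in DMSO, absorbance read at 550 nm. % inhibition fit to a four-parameter log inhibitor vs response curve.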

The next data set is filed under the species Homo sapiens. The experiment in a line: Channel blockade of human ERG G601S mutant expressed in mammalian expression system assessed as effect on surface expression of channel at 1 to 30 uM by HERG-Lite assay. The settings on record: dose microM 1-30. The gist of the method:
(§4)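 HERG-lite assay scoring both channel blocking and trafficking inhibition, with test compound at 1, 10 and 30 µM. Geldanamycin (1 µM) served as the trafficking-inhibition reference and astemizole as the standard hERG binder.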

Data set [8] can be described thus: Metabolic stability in dog liver microsomes assessed as parent compound remaining at 10 uM remaining after 120 mins in presence of NADPH by HPLC analysis. It counts as ADME, Canis lupus familiaris, Microsome. The settings on record: read-out: Stabilty. A digest of the protocol:
as §2

The next data set deals with Cytochrome P450 2D6 (Homo sapiens, UniProt P10635). The experiment in a line: Inhibition of CYP2D6 in human liver microsomes using isoform-specific probe substrates preincubated for 5 mins followed by NADPH addition by LC-MS/MS analysis. It counts as ADME. A digest of the protocol:
as §3

Data set [9] concerns the target PI3-kinase p110-alpha/p85-alpha (Homo sapiens, UniProt P42336). The experiment in a line: Inhibition of recombinant human full-length N-terminal His-tagged p110 alpha/p85 alpha expressed in baculovirus expression system using PIP2 as substrate preincubated for 15 mins followed by substrate addition and measured after 60 mins by ADP HiLyte 647 tracer bound ADP2 antibody-Tb conjugate based HTRF assay. A digest of the protocol: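 PI3Kα at 150 ng/mL (diluted stock) in 50 mM HEPES pH 7.4, 3 mM MgCl2, 2 mM DTT, 0.05% CHAPS, 50 mM NaCl, 1 mM EGTA. Compound tested over 10–0.001 µM. Final reaction held 50 µM PIP2 and 1 µM ATP. Detection mix added for 1 h, then 665/615 nm ratio read. % inhibition versus concentration fitted by four-parameter nonlinear regression to give IC50.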

Data set [10] can be described thus: Elimination half life in Swiss mouse at 3 mg/kg, po via gavage by LC-MS/MS analysis. It counts as ADME, organism-based. The settings on record: in vivo, read-out: beta t1/2 (converted). A digest of the protocol:
as §1

For data set [11], the target named is T1, Voltage-gated inwardly rectifying potassium channel KCNH2. The experiment in a line: Inhibition of human ERG channel trafficking expressed in mammalian expression system at 1 to 30 uM by HERG-Lite assay. Particulars: dose 1-30 µM. A digest of the protocol: as §4
For a further data set, the system named is SK-OV-3. The experiment in a line: Antiproliferative activity against human SK-OV-3 cells after 48 hrs by MTT assay. It counts as functional, cell-based. Particulars: SK-OV-3, 48 h. A digest of the protocol: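 SK-OV-3 cells grown in McCoy's 5a with 10% FBS, 100 U/mL penicillin and 100 µg/mL streptomycin at 37 °C, 5% CO2, seeded at 10000 cells/well. Treated 48 h across 20 µM–0.001 µM. MTT (5 mg/mL in PBS) added for 4 h, DMSO solubilization, absorbance read at 550 nm. Four-parameter curve fit of % inhibition.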

The nature of data set [12]: Drug uptake in Swiss mouse plasma at 10 mg/kg, po via gavage by LC-MS/MS analysis. It counts as ADME, organism-based. Particulars: in vivo. The gist of the method: as §1

Sequence of PI3-kinase p110-alpha/p85-alpha (P27986 whole entry): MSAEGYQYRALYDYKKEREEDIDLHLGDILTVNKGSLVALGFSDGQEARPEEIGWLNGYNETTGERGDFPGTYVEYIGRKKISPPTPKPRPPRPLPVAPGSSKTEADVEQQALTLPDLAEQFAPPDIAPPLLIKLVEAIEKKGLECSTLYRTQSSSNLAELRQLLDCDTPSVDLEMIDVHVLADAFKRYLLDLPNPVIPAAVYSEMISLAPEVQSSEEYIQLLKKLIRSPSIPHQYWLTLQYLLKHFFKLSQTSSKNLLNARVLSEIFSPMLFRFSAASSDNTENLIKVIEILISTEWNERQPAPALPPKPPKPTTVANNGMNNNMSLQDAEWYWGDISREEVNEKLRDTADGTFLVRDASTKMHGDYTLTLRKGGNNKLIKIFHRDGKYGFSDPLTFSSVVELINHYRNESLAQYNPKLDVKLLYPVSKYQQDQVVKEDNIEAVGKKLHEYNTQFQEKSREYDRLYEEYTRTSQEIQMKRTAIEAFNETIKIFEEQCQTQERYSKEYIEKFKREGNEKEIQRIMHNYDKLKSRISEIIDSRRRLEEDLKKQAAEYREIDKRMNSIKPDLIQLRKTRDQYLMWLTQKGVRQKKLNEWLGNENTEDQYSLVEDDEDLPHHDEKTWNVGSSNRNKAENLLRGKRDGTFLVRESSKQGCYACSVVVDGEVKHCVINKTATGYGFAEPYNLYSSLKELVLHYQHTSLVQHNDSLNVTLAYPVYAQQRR
Sequence of PI3-kinase p110-alpha/p85-alpha (P42336 whole entry): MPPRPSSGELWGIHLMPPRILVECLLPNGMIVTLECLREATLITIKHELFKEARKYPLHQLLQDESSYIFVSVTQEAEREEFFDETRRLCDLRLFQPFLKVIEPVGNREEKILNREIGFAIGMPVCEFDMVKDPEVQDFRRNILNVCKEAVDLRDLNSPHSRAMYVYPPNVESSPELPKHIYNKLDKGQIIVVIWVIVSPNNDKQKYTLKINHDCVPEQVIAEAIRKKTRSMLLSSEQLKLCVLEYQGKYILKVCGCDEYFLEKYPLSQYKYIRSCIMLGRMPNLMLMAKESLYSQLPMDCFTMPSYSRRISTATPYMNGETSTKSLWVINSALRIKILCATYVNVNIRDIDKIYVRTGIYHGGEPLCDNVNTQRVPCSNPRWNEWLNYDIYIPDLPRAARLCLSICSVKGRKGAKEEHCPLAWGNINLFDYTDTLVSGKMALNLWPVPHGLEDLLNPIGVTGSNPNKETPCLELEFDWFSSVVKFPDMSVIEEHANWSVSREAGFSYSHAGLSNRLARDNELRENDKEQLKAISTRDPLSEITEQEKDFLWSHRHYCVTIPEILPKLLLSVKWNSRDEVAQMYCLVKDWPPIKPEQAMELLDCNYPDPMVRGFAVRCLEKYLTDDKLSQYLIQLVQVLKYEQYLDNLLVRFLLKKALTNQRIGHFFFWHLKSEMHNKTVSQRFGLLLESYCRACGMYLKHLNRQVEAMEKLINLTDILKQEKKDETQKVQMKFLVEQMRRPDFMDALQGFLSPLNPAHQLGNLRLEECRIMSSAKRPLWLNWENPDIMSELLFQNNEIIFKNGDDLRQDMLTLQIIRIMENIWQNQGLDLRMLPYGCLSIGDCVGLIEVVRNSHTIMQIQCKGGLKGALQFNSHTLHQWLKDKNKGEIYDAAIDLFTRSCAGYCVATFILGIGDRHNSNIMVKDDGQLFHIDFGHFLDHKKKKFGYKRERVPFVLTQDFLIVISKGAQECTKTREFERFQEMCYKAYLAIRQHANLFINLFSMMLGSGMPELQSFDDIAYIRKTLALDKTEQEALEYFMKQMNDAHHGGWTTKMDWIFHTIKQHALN
T1 sequence (Q12809 whole entry): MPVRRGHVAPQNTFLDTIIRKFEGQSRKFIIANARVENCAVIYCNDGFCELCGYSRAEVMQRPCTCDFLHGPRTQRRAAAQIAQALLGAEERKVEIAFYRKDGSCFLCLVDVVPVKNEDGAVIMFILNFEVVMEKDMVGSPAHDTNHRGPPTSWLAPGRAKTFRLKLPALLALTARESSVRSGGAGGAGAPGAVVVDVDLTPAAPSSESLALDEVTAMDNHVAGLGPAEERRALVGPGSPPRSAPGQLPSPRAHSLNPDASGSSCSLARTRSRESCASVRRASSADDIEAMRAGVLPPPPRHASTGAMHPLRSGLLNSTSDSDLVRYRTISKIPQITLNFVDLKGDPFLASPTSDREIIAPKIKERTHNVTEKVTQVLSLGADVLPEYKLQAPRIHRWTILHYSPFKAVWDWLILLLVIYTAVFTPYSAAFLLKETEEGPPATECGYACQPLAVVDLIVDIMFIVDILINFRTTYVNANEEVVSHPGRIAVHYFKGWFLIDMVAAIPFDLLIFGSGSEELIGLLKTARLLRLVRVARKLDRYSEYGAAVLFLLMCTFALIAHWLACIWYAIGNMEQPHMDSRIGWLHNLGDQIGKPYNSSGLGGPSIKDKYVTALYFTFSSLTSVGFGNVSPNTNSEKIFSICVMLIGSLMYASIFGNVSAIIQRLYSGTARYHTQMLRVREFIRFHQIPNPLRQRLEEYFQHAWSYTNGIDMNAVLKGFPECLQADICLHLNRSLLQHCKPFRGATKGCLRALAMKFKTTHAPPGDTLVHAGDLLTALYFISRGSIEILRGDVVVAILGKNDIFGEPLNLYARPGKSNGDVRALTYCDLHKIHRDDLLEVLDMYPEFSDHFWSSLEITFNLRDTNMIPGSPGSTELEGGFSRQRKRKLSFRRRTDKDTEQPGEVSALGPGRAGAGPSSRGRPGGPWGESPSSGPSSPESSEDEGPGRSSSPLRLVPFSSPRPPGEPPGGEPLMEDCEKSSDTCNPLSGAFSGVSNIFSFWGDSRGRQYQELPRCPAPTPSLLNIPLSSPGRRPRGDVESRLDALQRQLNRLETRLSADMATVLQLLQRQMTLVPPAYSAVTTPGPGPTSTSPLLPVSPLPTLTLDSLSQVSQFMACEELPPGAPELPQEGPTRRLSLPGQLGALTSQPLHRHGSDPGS
Sequence of Cytochrome P450 2D6 (P10635 whole entry, canonical isoform): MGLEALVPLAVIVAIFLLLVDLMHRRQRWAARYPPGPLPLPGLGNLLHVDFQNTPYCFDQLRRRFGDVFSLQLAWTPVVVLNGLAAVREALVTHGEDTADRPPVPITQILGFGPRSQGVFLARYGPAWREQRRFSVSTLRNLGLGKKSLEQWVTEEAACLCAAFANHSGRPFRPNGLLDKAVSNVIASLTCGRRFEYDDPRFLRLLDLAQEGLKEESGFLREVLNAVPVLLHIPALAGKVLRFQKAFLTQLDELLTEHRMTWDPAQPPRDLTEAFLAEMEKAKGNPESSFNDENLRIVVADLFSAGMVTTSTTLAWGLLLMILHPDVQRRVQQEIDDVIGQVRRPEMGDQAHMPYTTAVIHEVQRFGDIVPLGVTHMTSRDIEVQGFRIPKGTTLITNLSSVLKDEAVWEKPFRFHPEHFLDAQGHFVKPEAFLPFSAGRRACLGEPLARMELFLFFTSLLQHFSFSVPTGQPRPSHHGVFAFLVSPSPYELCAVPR
Sequence of Cytochrome P450 2C19 (P33261 whole entry, canonical isoform): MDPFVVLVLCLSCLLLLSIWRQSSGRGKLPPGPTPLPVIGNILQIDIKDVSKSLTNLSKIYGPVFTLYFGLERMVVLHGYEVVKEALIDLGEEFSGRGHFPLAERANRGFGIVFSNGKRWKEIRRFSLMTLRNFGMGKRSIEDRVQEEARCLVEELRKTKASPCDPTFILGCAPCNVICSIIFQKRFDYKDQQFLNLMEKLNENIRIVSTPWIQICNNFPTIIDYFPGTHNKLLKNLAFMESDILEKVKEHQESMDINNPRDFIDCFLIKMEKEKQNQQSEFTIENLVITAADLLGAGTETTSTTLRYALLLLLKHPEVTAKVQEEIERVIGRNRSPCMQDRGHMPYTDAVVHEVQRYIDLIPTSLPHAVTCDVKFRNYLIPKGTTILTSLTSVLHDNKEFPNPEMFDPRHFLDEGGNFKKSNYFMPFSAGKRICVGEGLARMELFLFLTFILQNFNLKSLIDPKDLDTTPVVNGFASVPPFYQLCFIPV
Sequence of Cytochrome P450 3A4 (P08684 whole entry, the tested form may be a part, canonical isoform): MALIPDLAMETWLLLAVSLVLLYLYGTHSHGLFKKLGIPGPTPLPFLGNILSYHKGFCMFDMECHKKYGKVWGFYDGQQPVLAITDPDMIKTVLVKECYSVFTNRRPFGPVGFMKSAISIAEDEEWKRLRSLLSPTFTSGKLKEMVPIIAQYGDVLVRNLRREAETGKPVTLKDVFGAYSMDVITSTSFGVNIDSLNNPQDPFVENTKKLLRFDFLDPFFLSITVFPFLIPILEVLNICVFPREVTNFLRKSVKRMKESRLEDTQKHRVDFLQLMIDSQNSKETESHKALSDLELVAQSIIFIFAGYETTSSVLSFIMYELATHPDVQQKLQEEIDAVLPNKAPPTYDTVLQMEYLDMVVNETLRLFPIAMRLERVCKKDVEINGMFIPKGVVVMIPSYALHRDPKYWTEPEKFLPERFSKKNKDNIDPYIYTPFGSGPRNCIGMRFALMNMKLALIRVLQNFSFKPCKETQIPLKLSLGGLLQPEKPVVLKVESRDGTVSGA

As for `CN(C)C(=O)c1ccc(Oc2nc(-c3ccc(N)nc3)nc(N3CCOCC3)n2)cc1`, the exposure (AUC) in data set [1] is 10.9 µM·h. The figures for the remaining at 2 h, 10 µM in [2], in [6] and in data set [8] were 93%, 102% and 93%, respectively. In addition, the IC50 against Cytochrome P450 2C19 is more than 10000 nM; on Cytochrome P450 3A4, more than 10000 nM; in data set [5], 200 nM; in [7], more than 1000 nM; in the data set with A2780, 200 nM; against Cytochrome P450 2D6, more than 10000 nM. In addition, the IC50 in data set [9] amounted to 210 nM. Also, in data set [3], the Cmax came to 2010 nM. Moreover, the Tmax in data set [4] was determined as 1.4 h. The figures for the EC50 in the data set with PC-3 and in the data set on SK-OV-3 were 280 nM and 210 nM, respectively. Further, the outcome in the data set filed under Homo sapiens was Active. For the same compound, in data set [10], the half-life is 2.7 h. Moreover, in data set [11], the “inhibition (INH)” value is “Not Active”.
Take `Cc1cc(N)ncc1-c1nc(Oc2ccc(C(=O)N(C)C)cc2)nc(N2CCOCC2)n1`: the half-inhibitory concentration (IC50) (in the data set on A2780; in data set [9]) was more than 10000 nM each time.
With `Cc1cc(-c2nc(Oc3ccc(C(=O)N(C)C)cc3)nc(N3CCOCC3)n2)cnc1N`, the IC50 came to 1500 nM with A2780 and 460 nM in data set [9].
Consider `CN(C)C(=O)c1ccc(Oc2nc(-c3cnc(N)[nH]3)nc(N3CCOCC3)n2)cc1`, for which the values for the IC50 (with A2780; in data set [9]) were 2360 nM and 900 nM, respectively.
For `CN(C)C(=O)c1ccc(Oc2nc(-c3cccc4[nH]ncc34)nc(N3CCOCC3)n2)cc1`, the AUC in data set [1] was determined as 5.25 µM·h. Besides, the remaining at 2 h, 10 µM in data set [2] was 100%; in data set [6], 45%; in data set [8] it was 83%. The IC50 in data set [5] was 1350 nM; in the data set on A2780, 520 nM. For the same compound, the EC50 with PC-3 worked out at 1970 nM; in the data set with SK-OV-3, 520 nM.
In the case of `CN(C)C(=O)c1ccc(Oc2nc(-c3cccc(O)c3)nc(N3CCOCC3)n2)cc1`, in [12], the Drug uptake result is “Not Active”. Moreover, the IC50 was 90 nM with A2780 and 10 nM in data set [9].
Consider `Cc1nc(N)ccc1-c1nc(Oc2ccc(C(=O)N(C)C)cc2)nc(N2CCOCC2)n1`, for which the IC50 in the data set with A2780 was more than 10000 nM; in [9] it was 3400 nM.
For `CN(C)C(=O)c1ccc(Oc2nc(-c3cnc(N)nc3)nc(N3CCOCC3)n2)cc1`, the IC50 in [5] turned out to be 960 nM; in the data set with A2780, 560 nM; in data set [9], 270 nM. For the same compound, the EC50 in the data set on PC-3 worked out at 800 nM; with SK-OV-3, 220 nM.
On to `CN(C)C(=O)c1ccc(Oc2nc(-c3ccnc4[nH]ccc34)nc(N3CCOCC3)n2)cc1`, for which, in data set [1], the AUC worked out at 16.8 µM·h. In addition, the remaining at 2 h, 10 µM is 92% in data set [2], 68% in data set [6] and 77% in [8]. Moreover, the IC50 is more than 10000 nM on Cytochrome P450 2C19; more than 10000 nM against Cytochrome P450 3A4; 220 nM in data set [5]; more than 10000 nM in data set [7]; 370 nM with A2780; more than 10000 nM against Cytochrome P450 2D6. Moreover, the IC50 in data set [9] worked out at 80 nM. In data set [3], this compound returned a peak concentration (Cmax) of 3080 nM. Moreover, the time of peak concentration (Tmax) in [4] was determined as 1 h. Moreover, the EC50 with PC-3 turned out to be 300 nM; with SK-OV-3 it was 370 nM. For the same compound, the result in the data set filed under Homo sapiens was Active. Besides, in data set [10], the half-life is 2.8 h. In data set [11], the “inhibition (INH)” value was “Not Active”.
As to `Cc1nc(N)sc1-c1nc(Oc2ccc(C(=O)N(C)C)cc2)nc(N2CCOCC2)n1`, the IC50 with A2780 was 1100 nM; in data set [9], 140 nM.
`CN(C)C(=O)c1ccc(Oc2nc(-c3cccc4[nH]nnc34)nc(N3CCOCC3)n2)cc1`: the IC50 (in the data set with A2780; in [9]) was more than 10000 nM each time.
Turning to `CN(C)C(=O)c1ccc(Oc2nc(-c3cccc4[nH]ccc34)nc(N3CCOCC3)n2)cc1`, the IC50 with A2780 came out at 900 nM; in [9] it was 560 nM.

The term AUC denotes concentration integrated over time. A higher AUC goes with high exposure. Usually IC50 stands for the concentration at which inhibition is half-maximal. Broadly, the Cmax is the highest concentration seen after dosing. Broadly, the Tmax is the time at which the peak concentration occurs. As a reminder, the EC50 is the concentration giving half of the maximal effect. A higher EC50 goes with a less potent agent.
